Screening data: PubChem BioAssay, Broad Institute
Most compounds without a hit are left out; they make up all but 3.4% or so of the library.
AF4-AF9 inh – MLL-AF4/AF9 protein interaction inhibition; actives 0.47% (n = 350,000); AlphaScreen, biotin-AF4 peptide binding to FLAG-AF9; inhibition, % at 10 µM;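 active = every replicate reaching a set inhibition limit, whatever the replicate mean, cut at about 25% in these data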
ERAP1 inh – blocks human ERAP1 aminopeptidase activity | Q9NZ08 | recombinant ERAP1, Leu-AMC fluorescence, 60 min | inhibition, % at 10.7 µM | actives 0.15% (n = 340,000);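 active = mean replicate inhibition of at least 30%, or all replicates individually reaching that 30% level; inactive = mean below 30% and not every replicate reaching it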
Ecoli rRNA inh – selective bacterial rRNA inhibition in E. coli; E. coli WT GFP vs humanized-ribosome RFP mutants, fluorescence, 24 h; stronger effect = lower value; DMSO median 0, no signal -100; GFP signal change (wild-type ribosome), % (test concentration not listed); actives 1.6% (n = 350,000);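 active = significant combined selectivity score with lowered wild-type GFP, culture density cut under 30%, mutant RFP and density less affected; inactive = any of these conditions unmet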
S100A4 MyoIIA – inhibitors of human S100A4 binding to myosin IIA peptide; P26447; S100A4/TAMRA-MyoIIA peptide fluorescence polarization; inhibition, % at 10.7 µM; actives 0.14% (n = 360,000); AID 652163;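 active = mean inhibition of at least 70% across replicates, with every replicate also reaching that level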
Target sequence (P26447 whole entry, looked up): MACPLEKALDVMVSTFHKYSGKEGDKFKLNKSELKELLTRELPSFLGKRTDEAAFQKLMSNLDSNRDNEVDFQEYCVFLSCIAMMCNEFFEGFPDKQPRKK
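assay system = human S100A4 monomer with TAMRA-labelled myosin IIA peptide | also added = labelled myosin peptide probe, 5 nM | incubation = 5 min between mix addition and reading | control set = DMSO and TFP controls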
E-sel inducer – E-selectin induction on HUVECs; P16581; HUVEC E-selectin immunofluorescence imaging; normalized: neutral wells 0, TNF-alpha wells 100; activation, % at 7.58 µM; actives 0.37% (n = 260,000); AID 686992;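 active = mean E-selectin-positive cell signal at least 10% of the positive control, reached in at least 60% of replicates, without over 20% cell loss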
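Test system: HUVEC | Signal: Immunofluorescence imaging | Read-out: Percent E-selectin-positive cells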
SIRT5 inh – inhibitors of human sirtuin-5 desuccinylase. inhibition, % at 15 µM. AID 652115. Purified SirT5, succinyl-peptide AMC, trypsin-coupled fluorescence. actives 1.1% (n = 330,000); in the data active = inhibition above about 15%
Target sequence (Q9NXA8 whole entry, looked up): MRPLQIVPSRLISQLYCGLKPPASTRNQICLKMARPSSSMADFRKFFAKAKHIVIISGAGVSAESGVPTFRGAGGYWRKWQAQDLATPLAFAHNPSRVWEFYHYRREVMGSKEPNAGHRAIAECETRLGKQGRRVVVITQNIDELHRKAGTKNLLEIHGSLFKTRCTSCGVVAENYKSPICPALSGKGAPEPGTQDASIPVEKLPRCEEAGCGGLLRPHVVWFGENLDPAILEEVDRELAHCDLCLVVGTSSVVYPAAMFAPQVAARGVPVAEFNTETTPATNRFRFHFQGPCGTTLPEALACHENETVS
Numbers stand for hits; n = inactive; x = not tested or not shown; ! = not confirmed by another sample.

SMILES	AF4-AF9 inh	ERAP1 inh	Ecoli rRNA inh	S100A4 MyoIIA	E-sel inducer	SIRT5 inh
C[C@@H]1CN([C@H](C)CO)C(=O)c2cc(/C=C/c3ccccc3)cnc2O[C@@H]1CN(C)S(=O)(=O)c1cccs1	n	n	n	n	n	n
Cc1[nH][nH]c(=O)c1C(c1cc([N+](=O)[O-])ccc1O)c1c(C)[nH][nH]c1=O	n	n	n	n	x	26.4
C[C@H](CO)N1C[C@H](C)[C@@H](CN(C)C(=O)NC2CCCCC2)OCCCC[C@H](C)Oc2ccc(NC(=O)C3CCCCC3)cc2C1=O	n	n	n	n	n	15.7
C[C@H](CO)N1C[C@H](C)[C@@H](CN(C)C(=O)NC2CCCCC2)Oc2ccc(NS(=O)(=O)c3ccccc3)cc2CC1=O	n	n	n	n	n	n
CC(=O)N1[C@@H]2CN(C(=O)NC(C)C)C[C@H]1C2c1ccc(Br)cc1 (some centres undefined)	x	x	n	x	x	x
Cn1nc(C(=O)NNc2c(F)c(F)cc(F)c2F)c2ccccc2c1=O	n	n	-21	n	n	n
Cc1onc(-c2c(F)cccc2Cl)c1C(=O)c1ccccc1	n	x	n	n	n	n
COc1ccc2c3c(n(C)c2c1)[C@@H](CO)N(C(=O)C1CCC1)CC31CN(C(=O)CN(C)C)C1	n	n	n	n	n	15
CCCNC(=O)Nc1ccc2c(c1)C(=O)N(C)C[C@@H](OC)[C@H](C)CN(CC1CCCC1)[C@H](C)CO2	x	x	n	x	n	x
CN(C)S(=O)(=O)c1cccc(NC(=O)COc2ccccc2C(=O)NCc2ccccc2)c1	n	n	-33.9	n	n	n
CCCC1=Nc2cc(C(=O)NCCCN3CCN(C)CC3)ccc2Sc2ccccc21	n	n	n	n	x	n
Cc1cccc(OCC(=O)Nc2ccc(NC(=O)c3ccccc3)cc2)c1	n	n	n	n	n	n
Cc1sc(N)nc1-c1ccc(Oc2ccccc2)cc1	n	n	n	n	x	n
Fc1ccc(CN2CCCCCCC2)cc1	n	n	n	n	x	n
Cc1nc2ncccn2c1-c1csc(Nc2ccc(N(C)C)cc2)n1	44.3	n	n	n	n	n
C[C@@H]1CN([C@@H](C)CO)C(=O)c2cccc(NS(=O)(=O)c3cn(C)cn3)c2O[C@H]1CN(C)Cc1ccncc1	n	n	n	n	53	n
CCOC(=O)CSc1n[nH]c(=S)s1	n	x	n	n	n	n
Cc1ccc(NC(=O)Nc2ccc3c(c2)C(=O)N(C)[C@H]2CC[C@H](CC(=O)NCC(F)(F)F)O[C@@H]2CO3)cc1	n	n	n	n	n	n
Cn1c(N)c(C(=O)COC(=O)/C=C/c2ccccc2)c(=O)n(C)c1=O	n	n	-20	n	n	x
O=C(C[C@@H]1CC[C@H]2[C@@H](COC[C@@H](O)CN2CC2CCCC2)O1)NCC1CC1	n	n	n	n	n	n
CC(C)NC(=O)N1CC[C@@H]2[C@H]1c1cc(Br)ccc1N(C)[C@@H]2CO	n	n	n	n	n	n
COc1ccc(C#Cc2ccc3c(c2)[C@@H]2[C@@H](CCN2C(C)=O)[C@H](CO)N3)cc1	n	x	n	n	n	n
CCNC(=O)C[C@@H]1CC[C@H]2[C@@H](COc3ccc(NC(=O)Nc4c(C)noc4C)cc3C(=O)N2C)O1	n	n	n	n	n	n
CC(=O)NNC(=S)Nc1cccc(F)c1	n	x	n	n	51.3	x
Nc1nc(-c2ccc(Cl)cc2)nc(-c2ccc(Cl)cc2)n1	n	x	n	n	n	29.0
SMILES	AF4-AF9 inh	ERAP1 inh	Ecoli rRNA inh	S100A4 MyoIIA	E-sel inducer	SIRT5 inh
COc1cccc(CN2CC3(CN(C)C3)c3c([nH]c4cc(OC)ccc34)[C@@H]2CO)c1	n	n	n	115.8	n	n
CCCNC(=O)[C@H]1[C@H](CO)[C@H]2Cn3c(cccc3=O)[C@H]2N1CC1CC1	n	n	n	n	n	n
Cc1cc(C)nc(N/N=C/c2ccccc2OCc2ccc(Br)cc2)n1	n	n	n	n	x	n
COc1ccc(S(=O)(=O)N(C)C[C@@H]2OCCCC[C@H](C)Oc3ccc(NS(=O)(=O)c4cccs4)cc3C(=O)N([C@@H](C)CO)C[C@H]2C)cc1	n	n	n	n	n	18.7
O=C(NCC1CC1)[C@@H]1[C@@H](CO)[C@@H]2Cn3c(ccc(-c4cccnc4)c3=O)[C@H]1N2C(=O)C1CCC1	n	n	n	n	n	n
C[C@H]1CN([C@@H](C)CO)C(=O)c2cccc(NS(=O)(=O)c3cn(C)cn3)c2O[C@H]1CN(C)Cc1ccc(Oc2ccccc2)cc1	n	n	n	n	n	29
CN(C)c1ccc(/C=C2\SC(=O)N(CCc3nnc(N)s3)C2=O)cc1	n	n	n	n	x	n
Cc1noc(C)c1S(=O)(=O)Nc1ccc2c(c1)C(=O)N([C@@H](C)CO)C[C@H](C)[C@@H](CN(C)Cc1ccc(C(F)(F)F)cc1)OCCCC[C@H](C)O2	n	n	n	n	n	24!
Cc1cc(/C=N/n2cnnc2)c(C)n1-c1ccc(OCc2ccccc2F)cc1	n	n	-43	n	x	n
C[C@@H]1CN([C@H](C)CO)C(=O)c2cc(N(C)C)ccc2O[C@H]1CN(C)Cc1ccc(Oc2ccccc2)cc1	39.8	n	n	n	n	n
C[C@@H]1CN([C@H](C)CO)C(=O)c2cc(NS(=O)(=O)c3ccc(F)cc3)ccc2O[C@@H](C)CCCCO[C@H]1CN(C)S(=O)(=O)c1ccccc1	n	n	n	n	n	x
C[C@H]1CN([C@@H](C)CO)C(=O)c2cc(NS(=O)(=O)c3ccc(Cl)cc3)ccc2O[C@H]1CN(C)Cc1ccc(Cl)c(Cl)c1	n	n	n	n	n	23
O=C(c1cc(S(=O)(=O)N2CCCCC2)ccc1Cl)N1CCOCC1	n	n	n	n	x	n
CC1COCC(C)N1C1=C(Cl)C(=O)c2ccccc2C1=O (centres undefined)	27	n	n	n	n	n
Cc1cc(C(=O)COc2cc(F)ccc2[N+](=O)[O-])c(C)n1C1CC1	n	n	-29.0	n	x	n
CNC(=O)C[C@@H]1CC[C@@H]2[C@H](COc3ccc(NC(=O)c4cc(C)on4)cc3C(=O)N2C)O1	x	x	n	x	n	x
Cc1nn(C)cc1NC(=O)C[C@@H]1CC[C@@H]2[C@@H](COc3ccc(NC(=O)C4CCC4)cc3C(=O)N2C)O1	x	x	-16	x	n	x
Cc1ccc(S(=O)(=O)Nc2ccc3c(c2)C(=O)N([C@H](C)CO)C[C@H](C)[C@H](CN(C)C(=O)Nc2ccccc2)OCCCC[C@H](C)O3)cc1	n	n	n	n	n	n
NS(=O)(=O)c1ccc(Cl)c(C(=O)Nc2ccccc2[N+](=O)[O-])c1	n	n	n	n	x	18
S=c1[nH]nc(-c2ccncc2)n1/N=C/C=C/c1ccccc1	n	n	-23	n	n	n
N/C(=N\OC(=O)c1ccc(Cl)cc1[N+](=O)[O-])c1cccnc1	n	n	-21.8	n	n	n
O=C(O)CCSc1nc2ccccc2n1-c1ccccc1	n	n	-24	n	n	n
